pIC50: −log10 of the molar value. Calls of active or inactive are those of the source. No cut-off for these calls is given here.
Tests used:
Vaccinia virus [1] = assay: Antiviral activity against Vaccinia virus WR expressing luciferase reporter virus v3 infected in rabbit RK13 cells assessed as inhibition of early stages of VACV replication at 10 uM incubated for 30 mins prior to inoculation measured after 2 hrs by luciferase reporter gene assay relative to control; assay type: functional; conditions: Orthopoxvirus vaccinia, RK-13
BSC-1 [2] = assay: Cytotoxicity against african green monkey BSC1 cells infected with Vaccinia virus-WR luciferase reporter virus v3 assessed as visible cytotoxic effect at 10 uM incubated for 30 mins prior to inoculation measured after 2 hrs by phase contrast microscopic analysis; assay type: cell-based; conditions: chlorocebus aethiops, bsc-1, 2 h
Vaccinia virus [3] = assay: Ratio of cidofovir IC50 to compound IC50 for Vaccinia virus WR; assay type: functional, Orthopoxvirus vaccinia
[4] = Cytotoxicity against african green monkey BSC1 cells assessed as ATP levels […] by CellTitre-Glo Luminescent Cell Viability assay; assay type: cell-based, BSC-1; conditions: chlorocebus aethiops
BSC-1 [5] = assay: Cytotoxicity against african green monkey BSC1 cells infected with Vaccinia virus-WR after 4 days; assay type: cell-based; conditions: chlorocebus aethiops, bsc-1, 96 h
[6] = Cytotoxicity against human HFFF cells assessed as cell viability by CellTitre-Glo Luminescent Cell Viability assay; assay type: cell-based
Vaccinia virus [7] = assay: Antiviral activity against Vaccinia virus WR infected in african green monkey BSC1 cells after 4 days by plaque reduction assay; assay type: functional, organism-based; conditions: Orthopoxvirus vaccinia, BSC-1, 96 h
Measles morbillivirus [8] = assay: Antiviral activity against wild type Measles virus mWTFb infected in simian B95a cells assessed as virus-induced cytopathogenicity incubated for 30 mins prior to inoculation measured after 3 days by phase contrast microscopy; assay type: functional, organism-based
Measles morbillivirus [9] = assay: Antiviral activity against Measles virus Edmonston infected in african green monkey BSC-1 cells assessed as virus-induced cytopathogenicity incubated for 30 mins prior to inoculation measured after 3 days by phase contrast microscopy; assay type: functional
Method in brief: (§1)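 Cells grown to 80% confluence in 96-well plates and pretreated 30 min with drug-containing medium. Infection was 100 pfu (HSV-1/2, adenovirus 5) or 100 sfu (measles) per well, then 3 days in DMEM without FBS or antibiotics with drug at 1–100 µM. CPE was scored by phase contrast against virus-only controls. TCID50 is the 50% CPE reduction, averaged over 3 experiments by Reed–Muench.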

Measles morbillivirus [10] = assay: Ratio of ribavirin TCID50 to compound TCID50 for wild type Measles virus mWTFb; assay type: functional
Human alphaherpesvirus 1 [11] = assay: Antiviral activity against HSV 1 NCPV 17+ infected in african green monkey BSC-1 cells assessed as virus-induced cytopathogenicity incubated for 30 mins prior to inoculation measured after 3 days by phase contrast microscopy; assay type: functional; method in brief: as §1
Human alphaherpesvirus 1 [12] = assay: Antiviral activity against HSV 1 NCPV 17+ infected in human HFFF cells assessed as virus-induced cytopathogenicity incubated for 30 mins prior to inoculation measured after 3 days by phase contrast microscopy; assay type: functional; method in brief: as §1
Human adenovirus 5 [13] = assay: Antiviral activity against Adenovirus type 5 ATCC VR-5 infected in human HFFF cells assessed as virus-induced cytopathogenicity incubated for 30 mins prior to inoculation measured after 3 days by phase contrast microscopy; assay type: functional; method in brief: as §1
Human alphaherpesvirus 2 [14] = assay: Antiviral activity against HSV 2 NCPV 132349 infected in human HFFF cells assessed as virus-induced cytopathogenicity incubated for 30 mins prior to inoculation measured after 3 days by phase contrast microscopy; assay type: functional; method in brief: as §1
Measles morbillivirus [15] = assay: Antiviral activity against Measles virus Edmonston infected in simian B95a cells assessed as virus-induced cytopathogenicity incubated for 30 mins prior to inoculation measured after 3 days by phase contrast microscopy; assay type: functional; method in brief: as §1
[16] = Selectivity index, ratio of CC50 for african green monkey BSC1 cells to IC50 for Vaccinia virus-WR; assay type: functional, BSC-1
Human adenovirus 5 [17] = assay: Antiviral activity against Adenovirus type 5 ATCC VR-5 infected in african green monkey BSC1 cells assessed as virus-induced cytopathogenicity incubated for 30 mins prior to inoculation measured after 3 days by phase contrast microscopy; assay type: functional, BSC-1; method in brief: as §1
Human alphaherpesvirus 2 [18] = assay: Antiviral activity against HSV 2 NCPV 132349 infected in african green monkey BSC-1 cells assessed as virus-induced cytopathogenicity incubated for 30 mins prior to inoculation measured after 3 days by phase contrast microscopy; assay type: functional; method in brief: as §1

Structure (SMILES)	inhibition at 10 µM (Vaccinia virus [1])	Activity (BSC-1 [2])	Activity (BSC-1 [5])	pIC50 (Vaccinia virus [7])	further results
CCC(C)OCCCCCCCCCc1cc2cn([C@@H]3CC[C@H](CO)O3)c(=O)nc2o1 (some centres not stated)	69.9%	Non-toxic			
CCCCCCCCc1cc2cn([C@@H]3CC[C@H](CO)O3)c(=O)nc2o1	41.9%	Non-toxic			
CCCCCCOCCCCCCCCCc1cc2cn([C@@H]3CC[C@H](CO)O3)c(=O)nc2o1	35.7%	Non-toxic	Non-toxic	6.72	Ratio IC50 (Vaccinia virus [3]): 60; CC50 at 96 h [4]: 74.1 µM; CC50 [6]: > 100 µM
CCCCCCCCCc1cc2cn([C@@H]3CC[C@H](CO)O3)c(=O)nc2o1	38.1%	Non-toxic			
CC(C)OCCCCCCCCCc1cc2cn([C@@H]3CC[C@H](CO)O3)c(=O)nc2o1	79.9%	Non-toxic			
CCCCc1ccc(-c2cc3cn([C@@H]4CC[C@H](CO)O4)c(=O)nc3o2)cc1	43.7%	Non-toxic			
CCCCCCOCCCCCCCCc1cc2cn([C@@H]3CC[C@H](CO)O3)c(=O)nc2o1	37.2%	Non-toxic	Non-toxic	5.77	
CCCCCCCc1cc2cn([C@@H]3CC[C@H](CO)O3)c(=O)nc2o1	43.2%	Non-toxic			
CC(C)COCCCCCCCCCc1cc2cn([C@@H]3CC[C@H](CO)O3)c(=O)nc2o1	64.3%	Non-toxic			
CC(C)(C)OCCCCCCCCCc1cc2cn([C@@H]3CC[C@H](CO)O3)c(=O)nc2o1	70.7%	Non-toxic			
CCCCCCCCCCOCCCCc1cc2cn([C@@H]3CC[C@H](CO)O3)c(=O)nc2o1	26.1%	Non-toxic	Non-toxic	5.66	
CCCCCCCCCCCCCOCc1cc2cn([C@@H]3CC[C@H](CO)O3)c(=O)nc2o1	43.9%	Non-toxic	Non-toxic	5.47	
COC[C@H]1OC(=O)c2coc3c2[C@@]1(C)C1=C(C3=O)[C@@H]2CCC(=O)[C@@]2(C)C[C@H]1OC(C)=O [WORTMANNIN]					pIC50 (Measles morbillivirus [8]): 4.12
CCCCCc1ccc(-c2cc3cn([C@@H]4CC[C@H](CO)O4)c(=O)nc3o2)cc1	73.6%	Non-toxic			
CCCCCOCCCCCCCCCc1cc2cn([C@@H]3CC[C@H](CO)O3)c(=O)nc2o1	27.7%	Non-toxic	Non-toxic	6.72	Ratio IC50 (Vaccinia virus [3]): 60; TCID50 (Measles morbillivirus [9]): >50 µM; Ratio (Measles morbillivirus [10]): 150; TCID50 (Human alphaherpesvirus 1 [11]): >50 µM; CC50 at 96 h [4]: > 100 µM; TCID50 (Human alphaherpesvirus 1 [12]): >50 µM; TCID50 (Human adenovirus 5 [13]): >50 µM; TCID50 (Human alphaherpesvirus 2 [14]): >50 µM; TCID50 (Measles morbillivirus [15]): >50 µM; Ratio CC50/IC50 [16]: >500; CC50 [6]: > 100 µM; TCID50 (Human adenovirus 5 [17]): >50 µM; TCID50 (Human alphaherpesvirus 2 [18]): >50 µM
CCCCCCCCCCCCc1cc2cn([C@@H]3CC[C@H](CO)O3)c(=O)nc2o1	96.4%	Non-toxic			
CCCOCCCCCCCCCc1cc2cn([C@@H]3CC[C@H](CO)O3)c(=O)nc2o1	46.8%	Non-toxic	Non-toxic	5.72	CC50 at 96 h [4]: 89.1 µM; CC50 [6]: > 100 µM
NC(=O)c1ncn([C@@H]2O[C@H](CO)[C@@H](O)[C@H]2O)n1 [RIBAVIRIN]					pIC50 (Measles morbillivirus [8]): 2.94
CCCCCCc1cc2cn([C@@H]3CC[C@H](CO)O3)c(=O)nc2o1	70.7%	Non-toxic			
Nc1ccn(C[C@@H](CO)OCP(=O)(O)O)c(=O)n1 [CIDOFOVIR]	94.6%			4.94	inhibition (Measles morbillivirus [8]): inactive; CC50 at 96 h [4]: > 100 µM; CC50 [6]: > 100 µM
COCCCCCCCCCCCCCc1cc2cn([C@@H]3CC[C@H](CO)O3)c(=O)nc2o1	60.5%	Non-toxic			
CCOCCCCCCCCCc1cc2cn([C@@H]3CC[C@H](CO)O3)c(=O)nc2o1	79.9%	Non-toxic	Non-toxic	4.89	CC50 at 96 h [4]: 79.4 µM; CC50 [6]: > 100 µM
CCCCOCCCCCCCCCc1cc2cn([C@@H]3CC[C@H](CO)O3)c(=O)nc2o1	27.5%	Non-toxic	Non-toxic	5.74	CC50 at 96 h [4]: > 100 µM; CC50 [6]: > 100 µM
CCCCCCCCCCc1cc2cn([C@@H]3CC[C@H](CO)O3)c(=O)nc2o1	45.7%	Non-toxic			
